Results: ChEMBL document CHEMBL1123792, “Nonsteroidal cardiotonics. 1. 2-Pyridyl-6,7-dihydro-3H,5H-pyrrolo[2,3-f]benzimidazol-6-ones, a novel class of cardiotonic agents” (1987)

What was measured:
Felis catus [1] = experiment: Effective dose required to produce an increase in dP/dt50, blood pressure by 1500 mmHg/s was determined in cat by intravenous administration; assay type: functional
Method in brief: (§1)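 Cats of either sex on pentobarbitone (45 mg/kg ip, then 0.1 mg/kg × min infusion), ventilated, open chest. Dextran 10 mL/kg iv, then desacetylmepitranolol 0.3 mg/kg iv for β-blockade failure. LVP/HR via Millar tip in left ventricle; BP, dP/dt50. Rising iv bolus doses 10 min apart, read at 10 min. ED1.5 = dose raising dP/dt50 by 1500 mmHg/s; usually mean of four.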

Felis catus [2] = experiment: Maximum increase in dP/dt recorded in mmHg/s at the dose 3.0 mg/kg administered intravenously in cat; assay type: functional; details: route intravenous; method in brief: as §1
Canis familiaris [3] = experiment: Effective dose required to produce an increase in dP/dt50, blood pressure by 1500 mmHg/s was determined in dog by intravenous administration; assay type: functional, Canis lupus familiaris
Method in brief: (§2)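 Conscious mongrel dogs (both sexes, 25–30 kg), chronically instrumented via left thoracotomy, used ≥10 days after surgery. Femoral artery BP, Millar tip LV pressure, femoral vein injection. dP/dt taken at LVP 60 mmHg. Increasing iv doses 10 min apart, readings every 10 min. ED1.5 = dose raising dP/dt by 1500 mmHg/s; max = peak rise from control; usually mean of four.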

Canis familiaris [4] = experiment: Maximum increase in dP/dt recorded in mmHg/s at the dose 3.0 mg/kg administered intravenously in dog; assay type: functional, Canis lupus familiaris; parameters: unit not given here; details: route intravenous; method in brief: as §2
Rattus norvegicus [5] = experiment: Effective dose required to produce an increase in dP/dt50, blood pressure by 1500 mmHg/s was determined in rat by intravenous administration; assay type: functional
Method in brief: (§3)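 Anesthetized rats, dP/dt50, BP and HR (HR from LVP by pulse counter) recorded continuously. Increasing single bolus doses into jugular vein, 0.5 mL/kg, 10 min apart. Values read 10 min post-injection as steady state, not 1–3 min peak. ED1.5 = dose raising dP/dt50 by 1500 mmHg/s; max = peak rise from control; usually mean of four.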

Rattus norvegicus [6] = experiment: Maximum increase in dP/dt recorded in mmHg/s at the dose 3.0 mg/kg administered intravenously in rat.; assay type: functional; details: route intravenous; method in brief: as §3
Rattus norvegicus [7] = experiment: Maximum increase in dP/dt recorded in mmHg/s at the dose 10.0 mg/kg administered intravenously in rat.; assay type: functional; details: route intravenous; method in brief: as §3
Felis catus [8] = experiment: Maximum increase in dP/dt recorded in mmHg/s at the dose 10.0 mg/kg administered intravenously in cat; assay type: functional; details: route intravenous; method in brief: as §1
Felis catus [9] = experiment: Maximum increase in dP/dt recorded in mmHg/s at the dose 1.0 mg/kg administered intravenously in cat; assay type: functional; details: route intravenous; method in brief: as §1
Felis catus [10] = experiment: Maximum increase in dP/dt recorded in mmHg/s at the dose 0.1 mg/kg administered intravenously in cat; assay type: functional; details: route intravenous; method in brief: as §1
Rattus norvegicus [11] = experiment: Maximum increase in dP/dt recorded in mmHg/s at the dose 1.0 mg/kg administered intravenously in rat.; assay type: functional; details: route intravenous; method in brief: as §3
Canis familiaris [12] = experiment: Maximum increase in dP/dt recorded in mmHg/s at the dose in parentheses administered intravenously in dog; assay type: functional, Canis lupus familiaris; method in brief: as §2
Canis familiaris [13] = experiment: Maximum increase in dP/dt recorded in mmHg/s at the dose 1.0 mg/kg administered intravenously in dog; assay type: functional, Canis lupus familiaris; details: route intravenous; method in brief: as §2
Felis catus [14] = experiment: Maximum increase in dP/dt recorded in mmHg/s at the dose 0.3 mg/kg administered intravenously in cat; assay type: functional; details: route intravenous; method in brief: as §1
Rattus norvegicus [15] = experiment: Maximum increase in dP/dt recorded in mmHg/s at the dose 0.1 mg/kg administered intravenously in rat.; assay type: functional; details: route intravenous; method in brief: as §3

Row | Structure (SMILES) | ED1.5 (Felis catus [1]) [mg/kg] | ED1.5 (Canis familiaris [3]) [mg/kg] | ED1.5 (Rattus norvegicus [5]) [mg/kg] | other results
1 | CCOC(=O)C1(C)C(=O)Nc2cc3[nH]c(-c4ccncc4)nc3cc21 (configuration not stated) | 0.25 | 0.64 | 0.09 | Max (Felis catus [2]): 3700 mmHg/s; Max (Canis familiaris [4]): >3.6; Max (Rattus norvegicus [6]): 4200 mmHg/s
2 | CC1(C)C(=O)Nc2cc3[nH]c(Cc4ccncc4)nc3cc21 | 0.6 | – | 1.14 | Max (Rattus norvegicus [7]): 4100 mmHg/s; Max (Felis catus [8]): 3800 mmHg/s
3 | CC1(C(=O)NN)C(=O)Nc2cc3[nH]c(-c4ccncc4)nc3cc21 (configuration not stated) | – | – | >10 | –
4 | CC1(C)C(=O)Nc2cc3[nH]c(CCc4ccncc4)nc3cc21 | – | – | >10 | –
5 | O=C1Nc2cc3[nH]c(-c4ccncc4)nc3cc2C12CCCC2 | 0.08 | 0.77 | 0.2 | Max (Felis catus [9]): 2800 mmHg/s; Max (Canis familiaris [4]): 2.2; Max (Rattus norvegicus [6]): 3300 mmHg/s
6 | CCC1C(=O)Nc2cc3[nH]c(-c4cccnc4)nc3cc21 (configuration not stated) | 0.15 | – | 0.39 | Max (Felis catus [9]): 2300 mmHg/s; Max (Rattus norvegicus [7]): 4000 mmHg/s
7 | CC1C(=O)Nc2cc3[nH]c(-c4ccncc4)nc3cc21 (configuration not stated) | 0.01 | 0.58 | 0.02 | Max (Felis catus [10]): 2500 mmHg/s; Max (Canis familiaris [4]): 1.7; Max (Rattus norvegicus [11]): 4400 mmHg/s
8 | CC1(C)C(=O)Nc2cc3[nH]c(-c4cc[n+]([O-])cc4)nc3cc21 | – | 0.44 | 0.03 | Max (Canis familiaris [12]): 1800 mmHg/s; Max (Rattus norvegicus [11]): 4900 mmHg/s
9 | CC1(C)C(=O)Nc2cc3[nH]c(-c4ccccn4)nc3cc21 | 0.23 | 1.11 | 0.96 | Max (Felis catus [2]): 2700 mmHg/s; Max (Canis familiaris [4]): 1.7; Max (Rattus norvegicus [6]): 2400 mmHg/s
10 | O=C1Nc2cc3[nH]c(-c4ccncc4)nc3cc2C1C1CCCC1 (configuration not stated) | – | – | >10 | –
11 | CCCCc1ccc(-c2nc3cc4c(cc3[nH]2)C(C)(C)C(=O)N4)nc1 | – | – | >3 | –
12 | CC1(C)C(=O)Nc2cc3[nH]c(-c4ccnc(O)c4)nc3cc21 | 0.21 | – | 0.87 | Max (Felis catus [9]): 2400 mmHg/s; Max (Rattus norvegicus [7]): 3400 mmHg/s
13 | Cc1ccc(-c2nc3cc4c(cc3[nH]2)C(C)(C)C(=O)N4)cn1 | – | – | >3 | –
14 | Cc1cc(-c2nc3cc4c(cc3[nH]2)C(C)(C)C(=O)N4)ccn1 | 0.03 | 0.51 | 0.29 | Max (Felis catus [10]): 2700 mmHg/s; Max (Canis familiaris [13]): 1800 mmHg/s; Max (Rattus norvegicus [11]): 2500 mmHg/s
15 | CC1(C)C(=O)Nc2cc3[nH]c(/C=C/c4cccnc4)nc3cc21 | – | – | 1.21 | Max (Rattus norvegicus [7]): 4300 mmHg/s
16 | CCC1(CC)C(=O)Nc2cc3[nH]c(-c4ccncc4)nc3cc21 | – | – | >3 | Max (Rattus norvegicus [7]): 1900 mmHg/s
17 | CC1(C)C(=O)Nc2cc3[nH]c(-c4ccnc(Cl)c4)nc3cc21 | 0.07 | – | 0.07 | Max (Rattus norvegicus [11]): 3900 mmHg/s
18 | COc1nc(C)ccc1-c1nc2cc3c(cc2[nH]1)C(C)(C)C(=O)N3 | – | – | >10 | –
19 | CC(C)CC1C(=O)Nc2cc3[nH]c(-c4ccncc4)nc3cc21 (configuration not stated) | – | – | >3 | –
20 | CCC1C(=O)Nc2cc3[nH]c(-c4ccncc4)nc3cc21 (configuration not stated) | 0.04 | 0.09 | 0.06 | Max (Felis catus [14]): 2500 mmHg/s; Max (Canis familiaris [13]): 2300 mmHg/s; Max (Rattus norvegicus [6]): 4500 mmHg/s
21 | CC(C)C1C(=O)Nc2cc3[nH]c(-c4ccncc4)nc3cc21 (configuration not stated) | – | – | >3 | Max (Rattus norvegicus [7]): 2200 mmHg/s
22 | CC1(C)C(=O)Nc2cc3[nH]c(-c4cccnc4)nc3cc21 | 0.02 | 0.51 | 1 | Max (Felis catus [14]): 3500 mmHg/s; Max (Canis familiaris [4]): 2.5; Max (Rattus norvegicus [6]): 3500 mmHg/s
23 | CC1C(=O)Nc2cc3[nH]c(-c4cccnc4)nc3cc21 (configuration not stated) | 0.03 | 0.08 | 0.06 | Max (Felis catus [14]): 2300 mmHg/s; Max (Canis familiaris [13]): 2400 mmHg/s; Max (Rattus norvegicus [6]): 4600 mmHg/s
24 | CC1(C)C(=O)Nc2cc3[nH]c(-c4ccncc4)nc3cc21 [ADIBENDAN] | 0.01 | 0.2 | 0.01 | Max (Felis catus [14]): 2000 mmHg/s; Max (Canis familiaris [13]): 2000 mmHg/s; Max (Rattus norvegicus [15]): 3700 mmHg/s
25 | Cc1[nH]c(=O)c(C#N)cc1-c1ccncc1 [MILRINONE] | 0.13 | 0.4 | 0.14 | Max (Canis familiaris [13]): 2000 mmHg/s; Max (Rattus norvegicus [7]): 3400 mmHg/s; Max (Felis catus [8]): 3000 mmHg/s
